Consider seven compounds from ChEMBL document CHEMBL3272012, “5-(Tetradecyloxy)-2-furancarboxylic acid and related hypolipidemic fatty acid-like alkyloxyarylcarboxylic acids” (J Med Chem, 1977).

The test system of data set [1] is Rattus norvegicus. The data set is described as follows: Hypolipidemic activity in Wistar rat assessed as reduction in plasma cholesterol level at 332 umol/kg/day administered through diet for 4 days. The format is functional. To be noted: 96 h. Put shortly: (§1)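 Young male Wistar rats, 170-190 g at start, in groups of six, given compound mixed into Purina Lab Chow ad libitum for 4 or 10 days as stated. Daily dose was calculated from food consumption and body weight. Plasma was taken by cardiac puncture at the end and cholesterol measured by automated procedure. Results are % reduction versus a concurrent untreated control group, with Student's t test.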

In data set [2] the test system is Rattus norvegicus. The data set is described as follows: Hypolipidemic activity in Wistar rat assessed as reduction in plasma triglyceride level at 332 umol/kg/day administered through diet for 4 days. Type of data set: functional. To be noted: 96 h. Put shortly:
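Young male Wistar rats, 170-190 g initial weight, six per group, fed drug mixed thoroughly into Purina Lab Chow ad libitum for the stated days; daily dose calculated from food consumption and body weight. Bled by cardiac puncture at end; plasma cholesterol and triglycerides by automated procedures, expressed as percent reduction versus simultaneous untreated controls; Student's t test.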

Data set [3] has as its system Rattus norvegicus. The data set is described as follows: Increase in liver weight in Wistar rat at 332 umol/kg/day administered through diet for 4 days. The format is ADME, organism-based. To be noted: in vivo, po, 96 h.
Data set [4] has as its system Rattus norvegicus. As to the kind of experiment: Hypolipidemic activity in Wistar rat assessed as reduction in plasma cholesterol level at 471 umol/kg/day administered through diet for 4 days. The format is functional. To be noted: 96 h. Summed up:
(§2)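 Young male Wistar rats, 170-190 g initial weight, groups of six, given compound mixed thoroughly into Purina Lab Chow ad libitum for 4 or 10 days as stated. Daily dose calculated from food consumption and body weight. Bled by cardiac puncture at end of treatment; plasma cholesterol measured by automated procedure. Expressed as percent reduction versus simultaneous untreated control group; Student's t test.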

Data set [5] deals with Rattus norvegicus. The data set is described as follows: Hypolipidemic activity in Wistar rat assessed as reduction in plasma triglyceride level at 471 umol/kg/day administered through diet for 4 days. Type of data set: functional. To be noted: 96 h.
The test system of data set [6] is Rattus norvegicus. As to the kind of experiment: Increase in liver weight in Wistar rat at 471 umol/kg/day administered through diet for 4 days. Type of data set: ADME, organism-based. As to conditions: in vivo, po, 96 h.
In data set [7] the test system is Rattus norvegicus. The data set is described as follows: Increase in liver weight in Wistar rat at 404 umol/kg/day administered through diet for 4 days. The format is ADME, organism-based. To be noted: in vivo, po, 96 h.
For data set [8], the system named is Rattus norvegicus. The data set is described as follows: Hypolipidemic activity in Wistar rat assessed as reduction in plasma cholesterol level at 423 umol/kg/day administered through diet for 4 days. Type of data set: functional. To be noted: 96 h. Summed up: as §2
Data set [9] has as its system Rattus norvegicus. The data set is described as follows: Hypolipidemic activity in Wistar rat assessed as reduction in plasma triglyceride level at 423 umol/kg/day administered through diet for 4 days. As to conditions: 96 h. Type of data set: functional.
Data set [10] concerns Rattus norvegicus. As to the kind of experiment: Increase in liver weight in Wistar rat at 423 umol/kg/day administered through diet for 4 days. To be noted: in vivo, po, 96 h. The format is ADME, organism-based.
The subject of data set [11] is Rattus norvegicus. As to the kind of experiment: Hypolipidemic activity in Wistar rat assessed as reduction in plasma cholesterol level at 417 umol/kg/day administered through diet for 4 days. Type of data set: functional. To be noted: 96 h. Put shortly:
as §2

Data set [12] relates to Rattus norvegicus. The data set is described as follows: Hypolipidemic activity in Wistar rat assessed as reduction in plasma triglyceride level at 417 umol/kg/day administered through diet for 4 days. The format is functional. To be noted: 96 h.
The test system of data set [13] is Rattus norvegicus. The data set is described as follows: Increase in liver weight in Wistar rat at 417 umol/kg/day administered through diet for 4 days. To be noted: in vivo, po, 96 h. The format is ADME, organism-based.
The subject of data set [14] is Rattus norvegicus. The data set is described as follows: Increase in liver weight in Wistar rat at 428 umol/kg/day administered through diet for 4 days. As to conditions: in vivo, po, 96 h. Type of data set: ADME, organism-based.
The subject of data set [15] is Rattus norvegicus. As to the kind of experiment: Hypolipidemic activity in Wistar rat assessed as reduction in plasma cholesterol level at 369 umol/kg/day administered through diet for 4 days. Type of data set: functional. As to conditions: 96 h. Put shortly: as §1
For data set [16], the system named is Rattus norvegicus. The data set is described as follows: Hypolipidemic activity in Wistar rat assessed as reduction in plasma triglyceride level at 369 umol/kg/day administered through diet for 4 days. The format is functional. As to conditions: 96 h. Summed up:
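Young male Wistar rats, 170-190 g at start, six per group, given compound mixed into Purina Lab Chow, fed ad libitum for 4 or 10 days. Daily dose calculated from food consumption and body weight. Rats bled by cardiac puncture at end of treatment. Plasma triglycerides determined by automated procedure. Expressed as percent reduction versus a concurrent untreated control group, Student's t test.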

Data set [17] relates to Rattus norvegicus. The data set is described as follows: Increase in liver weight in Wistar rat at 369 umol/kg/day administered through diet for 4 days. The format is ADME, organism-based. To be noted: in vivo, po, 96 h.

SMILES strings stand for the structures.

The term inhibition in vivo denotes the relative decrease from the control value, in per cent. As to `CCCCCCCCCCCCCCOc1cc(C(=O)OC)cc(C(=O)OC)c1`, the inhibition in vivo at 332 µmol/kg in the data set on Rattus norvegicus [1] was 5%; in the data set with Rattus norvegicus [2], 39%. The compound also gave an Activity in the data set on Rattus norvegicus [3] of 0%.

On to `CCCCCCCCCCCCCCOc1ccc(C(=O)O)c(C)c1`, for which the inhibition in vivo at 471 µmol/kg turned out to be 6% in the data set with Rattus norvegicus [4] and 27% with Rattus norvegicus [5]. The compound also registered an Activity in the data set on Rattus norvegicus [6] of 5%.

Turning to `CCCCCCCCCCCCCCCCSc1ccc(C(=O)O)cc1`, the Activity in the data set on Rattus norvegicus [7] is reported as 6%.

Regarding `CCCCCCCCCCCCCCOc1ccc(C(=O)OC)cc1C(=O)OC`, the inhibition in vivo at 423 µmol/kg worked out at 7% in the data set with Rattus norvegicus [8] and 10% with Rattus norvegicus [9]. In the data set on Rattus norvegicus [10], this compound had an Activity of 0%.

With `CCCCCCCCCCCCCCOc1ccc(C(=O)OC)c(OC)c1`, the inhibition in vivo at 417 µmol/kg in the data set with Rattus norvegicus [11] was determined as 7%; in the data set with Rattus norvegicus [12] it was 0%. The Activity in the data set on Rattus norvegicus [13] is recorded as 0%.

For the compound `CCCCCCCCCCCCCCSc1ccc(C(=O)O)cc1`, the Activity with Rattus norvegicus [14] is listed as 6%.

In the case of `CCCCCCCCCCCCCCOc1ccc(C(=O)C(Cl)(Cl)Cl)o1`, the inhibition in vivo at 369 µmol/kg in the data set with Rattus norvegicus [15] amounted to 9%; with Rattus norvegicus [16], 33%. This compound gave an Activity in the data set on Rattus norvegicus [17] of 6%.
